# Source: PubChem
# A selection: hits, their analogues and other compounds. The true share with any hit is near 2.2%.
# BCLXL inh – blocks human Bcl-xL binding to Bim BH3 peptide; inhibition, % at 10.9 µM; 0.7% of 320,000 active; Q07817; GST-Bcl-xL / FITC-Bim BH3 peptide fluorescence polarization;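 active = inhibition above the mean of all tested compounds plus 3 SD, cutoff set per campaign, cut at about 30% in these data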;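 also: inhibitors lower millipolarization by displacing the labeled peptide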
# IMP-1 inhibitor – inhibitors of Pseudomonas aeruginosa IMP-1 metallo-beta-lactamase; inhibition, % at 5.6 µM; purified IMP-1, nitrocefin hydrolysis, epi-absorbance fluorescence; 0.45% of 290,000 active;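 active = inhibition above the mean plus 3 SD of all compounds in the same screening run, cut at about 4.5% in these data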
#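 System: purified IMP-1; amount: IMP-1 0.2 nM before substrate addition; compound: single dose, 5.6 µM; times: 25 °C, 15 min preincubation, 25 min reaction; signal: Epi-absorbance via hydrolysed-nitrocefin quenching of white-plate fluorescence, 480/530 nm, EDTA stop; benchmarks: DMSO with and without IMP-1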
# VIM-2 inh – inhibitors of Pseudomonas aeruginosa VIM-2 metallo-beta-lactamase | purified VIM-2, nitrocefin hydrolysis, epi-absorbance fluorescence | inhibition, % at 5.6 µM | 0.89% of 290,000 active;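 active = inhibition above the mean of all tested compounds plus 3 SD, cutoff set per screening run, cut at about 7.5% in these data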;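 also: red hydrolysis product quenches plate fluorescence so inhibitors raise well fluorescence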
# EBV gp42 inh – EBV gp42 inhibition. Fluorescence polarization binding assay, mP read-out. Q1HVG2. inhibition, % (tested at 21.74 µM). 0.42% of 220,000 active; in the data active = inhibition above about 50%
# GLD-1 RNA inh – GLD-1-TGE RNA interaction inhibition (C. elegans) | Q17339 | purified GLD-1 + fluorescein TGE RNA, fluorescence polarization | inhibition, % at 5.96 µM | 0.44% of 320,000 active;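 active = percent inhibition above a per-plate cutoff, the plate mean of test compounds plus 3 SD, cut at about 30% in these data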
# Target sequence (Q17339 whole entry, looked up): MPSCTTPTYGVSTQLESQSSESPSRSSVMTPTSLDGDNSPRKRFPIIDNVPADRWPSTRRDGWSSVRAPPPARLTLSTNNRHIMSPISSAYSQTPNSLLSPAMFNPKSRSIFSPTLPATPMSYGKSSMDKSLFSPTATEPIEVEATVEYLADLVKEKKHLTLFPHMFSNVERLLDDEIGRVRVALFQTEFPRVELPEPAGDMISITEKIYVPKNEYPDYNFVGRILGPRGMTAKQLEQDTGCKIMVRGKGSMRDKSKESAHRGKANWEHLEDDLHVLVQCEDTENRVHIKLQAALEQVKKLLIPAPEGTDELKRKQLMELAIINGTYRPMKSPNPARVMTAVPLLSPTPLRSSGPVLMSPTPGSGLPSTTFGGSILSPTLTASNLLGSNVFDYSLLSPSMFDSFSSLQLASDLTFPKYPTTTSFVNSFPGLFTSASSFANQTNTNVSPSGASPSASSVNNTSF
# MEX-5 binding – C. elegans MEX-5 TCR-2 RNA binding activity. Q9XUB2. MEX-5/FITC-TCR2 RNA binding, fluorescence polarization; hits give low values. activity score (negative = inhibition of binding), % at 10 µM. 0.38% of 300,000 active;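 active = inhibition past about -25% in most replicates, and total fluorescence under double the plate's negative control median, limit read from the data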
# Numbers stand for hits; 0 = inactive; ? = inconclusive; - = not tested or not shown; + = active, no number.
SMILES,BCLXL inh,IMP-1 inhibitor,VIM-2 inh,EBV gp42 inh,GLD-1 RNA inh,MEX-5 binding
C[C@H](NC(=O)c1ccco1)C(=O)NCc1cccs1,0,-,-,-,0,-
O=C(NCCCn1ccnc1)C(=O)NCC1OCCN1S(=O)(=O)c1ccc2c(c1)OCCO2 (stereo not drawn),0,5.1,0,0,0,-
O=[N+]([O-])c1cccc(-c2cn3nc(-c4ccccc4)c(-c4ccccc4)nc3n2)c1,0,0,0,72,0,-44
CC(=O)Cn1c(CN2CCN(C(=O)c3ccco3)CC2)nc2c1c(=O)n(C)c(=O)n2C,0,0,0,-,0,0
CC1(C)Cc2c(cnn2-c2ccc(F)cc2)C(NC(=O)CN2CCCCC2=O)C1 (stereo not drawn),0,0,0,-,0,0
CC(=O)c1ccccc1OC(=O)COc1ccc([N+](=O)[O-])cc1,0,0,0,-,0,0
CCCN(CCC)C(=O)c1ccc2c(c1)N(CC)C(=O)c1ccccc1S2(=O)=O,117,0,0,-,72,0
COc1cc(CCC(=O)N2CCN(c3ncccn3)CC2)cc(OC)c1OC,0,0,0,86,0,0
CCN(CC)c1ccc(/C=C(/C#N)c2nc3ccc(C)cc3[nH]2)c(OC(C)C)c1,41.6,0,0,66.9,0,0
COc1ccc2c(c1OC)c(=O)n1c3ccc(OC(C)C(=O)NCCCN4CCOCC4)cc3c3ccnc2c31 (stereo not drawn),0,0,11,-,0,0
C[C@@H](NC(=O)[C@@H]1Cc2ccccc2CN1)C(=O)NCC1CCCO1 (stereo partly drawn),0,0,0,-,0,0
CCOc1ccc2c(c1)c1nc3ccccc3nc1n2C,-,0,8.4,-,-,?
CCOC(=O)COc1c(OC)cc(Cl)cc1C1Nc2ccccc2C(=O)N1c1cccc(C)c1 (stereo not drawn),0,5.6,0,0,0,0
C=CCn1c(Cc2nc3ccccc3[nH]2)n[nH]c1=S,0,0,0,0,0,-51
N#Cc1c(NC(=O)/C=C/C(=O)O)sc2c1CCN(Cc1ccccc1)C2,0,0,0,-,0,-29
COc1ccc(-c2cc(C(=O)N/N=C(\C)c3ccco3)c3ccccc3n2)c(OC)c1,0,0,0,-,0,-31.8
COc1ccc(C(C)=O)cc1CC(=O)NCCCn1ccnc1,0,4.8,0,-,0,0
COc1nc(NC(C)C)nc(N(C#N)CN2C(=O)c3ccccc3S2(=O)=O)n1,0,12,0,0,0,0
COc1ccc(N/C=C\C(=O)c2ccc(Br)cc2)cc1OC,0,0,0,0,0,0
O=C(O)C1C2C=CC(C2)C1C(=O)NCc1ccc(Cl)cc1Cl (stereo not drawn),0,7.6,0,-,0,0
CC(=O)c1ccc(-c2ccc(/C=C(/Sc3n[nH]c(C)n3)C(=O)O)o2)cc1,0,0,0,0,0,-35
O=C1c2cccc3c([N+](=O)[O-])ccc(c23)C(=O)N1Cc1cccnc1,-,0,0,122.6,-,0
COC(=O)c1ccccc1NC(=O)CN1CCCCCC1,0,0,0,-,0,0
CS(=O)(=O)N1CCN(c2ccc(NC(=O)c3ccc(-c4ccc(Cl)cc4)o3)cc2)CC1,0,0,0,0,0,0
Cc1cc(-c2csc(N)n2)c(C)n1C,41,0,0,0,0,-47
SMILES,BCLXL inh,IMP-1 inhibitor,VIM-2 inh,EBV gp42 inh,GLD-1 RNA inh,MEX-5 binding
CCCCN(C(=O)C1CSC2(C)CCC(=O)N12)c1c(N)n(CC(C)C)c(=O)[nH]c1=O (stereo not drawn),0,-,-,-,0,-
O=C(CCS(=O)(=O)c1ccc(Br)cc1)NCc1ccco1,0,19.9,0,-,0,0
CN1CCN(CCNC(=O)Cn2c(=O)c3cccn3c3ccc(F)cc32)CC1,0,0,0,-,0,0
C=CCn1c(-c2cccc(Cl)c2)n[nH]c1=S,0,0,0,0,0,0
C(#Cc1c(-c2ccsc2)sc2ccccc12)c1ccsc1,-,-,-,-,0,-
COc1ccc(C(=O)C2CCCN(C(=O)c3cccc(Cl)c3F)C2)cc1OC (stereo not drawn),0,0,0,-,0,0
Clc1ccc2c(N/N=C/c3cccnc3)ccnc2c1,0,0,11.5,0,0,0
O=C(c1nc2ccc(Cl)cn2c1CN1CCCC1)N1CCc2ccccc2C1,56.6,0,0,-,37.2,0
CCSc1nnc(-c2sc3nnc(-c4ccccc4)c(-c4ccccc4)c3c2N)o1,0,0,0,167,0,?
c1ccc2[nH]c3cc4ncnc4cc3nc2c1,+,0,0,+,+,-81
COC(Cc1ccccc1N1CCCC1=O)OC,0,0,0,-,0,0
Cc1cc(N2CCN(c3ccccc3)CC2)n2nnnc2n1,0,0,0,0,0,0
Cc1cc(C(=O)N2CCN(c3ccc([N+](=O)[O-])cc3)CC2)n[nH]1,0,0,0,-,0,0
CN(C)c1ccc2c3c(cccc13)C(=O)N(c1ccccc1)C2=O,81,0,0,102,69,0
Cc1sc(-c2ccncc2)nc1OC(=O)c1ccc(F)cc1F,0,10,0,0,0,0
COc1ccccc1-c1n[nH]c(=S)n1-c1ccccc1,0,0,8.9,0,0,0
C/C(=N\NC(=O)c1cc(C)nc2ccccc12)c1ccco1,0,0,0,0,0,0
CCCCNC(=O)[C@H]1N2C(=O)c3c(ccc(OC)c3OC)C2SC1(C)C (stereo partly drawn),0,0,0,-,0,0
CCOC(=O)[C@H]1[C@H]2COc3ccc(C)cc3[C@@H]2N2C(=O)c3cc(Br)ccc3NC(=O)[C@@]12C,-,-,-,-,0,-
CCNc1nc(C)nc2c1oc1ccccc12,0,0,0,0,0,-
O=S(=O)(c1ccc(NC(=S)NCc2ccc(F)cc2)cc1)N1CCOCC1,0,0,0,-,0,0
O=Cc1c(Sc2ccccn2)nc2ccccn2c1=O,53,0,0,0,0,0
Cc1sc(-c2ccncc2)nc1OC(=O)c1cc(Cl)cc(Cl)c1,0,5.7,0,0,0,0
CCOc1ccc2c(c1)S/C(=C\c1cccs1)C(=O)N2,0,0,0,0,0,0
C=C1c2cc(OC)ccc2NC(=O)N1CC,0,5.8,0,52,0,0
CCn1c(CSc2n[nH]c(N)n2)nc2cc(C(=O)O)ccc21,0,0,0,64,0,0
COc1ccc(OC)c(NC(=O)CSc2nnc(NC(=O)c3ccco3)s2)c1,0,0,0,-,0,0
c1ccc(-c2nnc3ccc(N4CCC5(CC4)OCCO5)nn23)cc1,0,0,8.7,0,0,0
